The source of these data is ChEMBL document CHEMBL1145185, “Novel inhibitors of human histone deacetylases: design, synthesis, enzyme inhibition, and cancer cell growth inhibition of SAHA-based non-hydroxamates” (J Med Chem, 2005).

In test [1] the test system is NCI-H460. Briefly: Inhibition of human lung cancer NCI-H460 cell growth. It counts as functional, cell-based. A digest of the protocol:
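Cells seeded at 1500/well, 37 °C; after 24 h exposed to compounds at various concentrations in 10% FBS RPMI-1640, 37 °C, 5% CO₂, 48 h. Stained with 0.5 mg/mL methylene blue, room temperature, 30 min; dye dissolved in 3% aqueous HCl, absorbance at 660 nm. EC₅₀ reported as mean of at least two experiments.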

The target in test [2] is Histone deacetylase. Briefly: Inhibitory concentration against human histone deacetylase. It counts as protein assay.
In test [3] the target is Histone deacetylase (Homo sapiens) (UniProt Q13547+O15379+Q9UBN7+Q92769+Q9UQL6+Q8WUI4+Q9BY41+Q96DB2+P56524+Q9UKV0+Q969S8). To be noted: at 100 µM.
The nature of test [4]: Effective Concentration of compound to inhibit the growth of human RXF-631L cells. Type of test: functional, cell-based.

Regarding `O=C(CCCCCCSC(=O)c1ccc([N+](=O)[O-])cc1)Nc1ccccc1`, in test [1], the EC50 came to 24 µM. That is a double-digit micromolar value.

In test [1], `CC(C)C(=O)SCCCCCCC(=O)Nc1cccc(-c2ccccc2)c1` returned an EC50 of 2.8 µM.

With `CC(C)C(=O)SCCCCCCNC(=O)c1ccc2ccccc2c1`, the EC50 in test [1] came to 12 µM.

With `O=C(NCCCCCCS)c1ccc2ccccc2c1`, the IC50 in test [2] (read-out: IC50) came out at 0.085 µM.

Take `CN(C)c1ccc(NC(=O)CCCCCCS)cc1`: the IC50 in test [2] (read-out: IC50) worked out at 1.2 µM.

`CC(C)(C)C(=O)SCCCCCCC(=O)Nc1ccccc1` registered an EC50 in test [1] above 50 µM.

For `CC(C)C(=O)SCCCCCCC(=O)Nc1cccnc1`, it took 2.9 µM to reach a half-maximal effect in test [1] (EC50). This counts as single-digit micromolar.

In turn, `CCCC(=O)SCCCCCCC(=O)Nc1ccccc1` came in with an EC50 in test [1] of 22 µM.

In turn, `CCC(=O)SCCCCCCC(=O)Nc1ccccc1` registered an EC50 in test [1] of 28 µM.

Turning to `C#CCNCCCCCC(=O)Nc1ccccc1`, in test [2], the IC50 is above 100 µM. This molecule also registered an inhibition in test [3] of 14%.

Consider `O=C(CCCCCCSC(=O)C1CCCC1)Nc1ccccc1`, for which the EC50 in test [1] stood at 21 µM.

With `O=C(CCCCCCSSCCCCCCC(=O)Nc1ccccc1)Nc1ccccc1`, the EC50 in test [1] was above 50 µM.

As to `O=C(CCCCCCS)Nc1cccc(Oc2ccccc2)c1`, in test [2] (read-out: IC50), the IC50 came to 0.21 µM.

In turn, `CSCCCCCCC(=O)Nc1ccccc1` showed an IC50 in test [2] above 100 µM. This molecule yielded an inhibition in test [3] of 11%.

With `NCC(=O)NCCCCCC(=O)Nc1ccccc1`, the IC50 in test [2] was above 100 µM.

On to `O=C(CCCCCCSC(=O)C1CC1)Nc1ccccc1`, for which the EC50 in test [1] was found to be 27 µM.

Turning to `O=C(NCCCCCCS)c1ccccc1`, the IC50 in test [2] (read-out: IC50) was found to be 0.36 µM.

`CC(C)(C)C(=O)OCSCCCCCCC(=O)Nc1ccccc1` yielded an EC50 in test [1] of 25 µM.

As for `CC(=O)SCCCCCCC(=O)Nc1ccccc1`, the EC50 in test [1] was found to be 36 µM. In test [3], this molecule yielded an inhibition of 85%.

With `CC(C)C(=O)SCCCCCCC(=O)Nc1cccc(Oc2ccccc2)c1`, the EC50 in test [1] was 25 µM. This counts as double-digit micromolar.

Turning to `O=C(CCCCCCS)Nc1cccnc1`, the IC50 in test [2] (read-out: IC50) worked out at 0.11 µM.

`C#CCN(CC#C)CCCCCC(=O)Nc1ccccc1` showed an IC50 in test [2] above 100 µM. This molecule also showed an inhibition in test [3] of 0%.

`O=C(CCCCCCS(=O)(=O)NO)Nc1ccccc1` gave an IC50 in test [2] above 100 µM. Also, the inhibition in test [3] came to 14%.

Regarding `SCCCCCCOc1ccccc1`, the IC50 in test [2] (read-out: IC50) came out at 11 µM.

As to `O=C(CO)NCCCCCC(=O)Nc1ccccc1`, the IC50 in test [2] was above 100 µM.

Take `CNC(=O)C(=O)CCCCCCC(=O)Nc1ccccc1`: the IC50 in test [2] was determined as 0.34 µM.

For `CC(C)C(=O)SCCCCCCNC(=O)c1cc2ccccc2[nH]1`, the EC50 in test [1] stood at 12 µM.

Take `O=C(NCCCCCCS)c1cc2ccccc2[nH]1`: the IC50 in test [2] (read-out: IC50) was determined as 0.1 µM.

On to `O=C(CCCCCCS)Nc1ccc(-c2ccccc2)cc1`, for which, in test [2] (read-out: IC50), the IC50 was found to be 1.1 µM.

In turn, `O=C(CCCCCCS)Nc1nc2ccccc2s1` showed an IC50 in test [2] of 0.34 µM.

Turning to `O=C(CCCCCCS)Nc1cccc(-c2ccccc2)c1`, the IC50 in test [2] (read-out: IC50) was 0.075 µM.

As for `CC(C)C(=O)SCCCCCCC(=O)Nc1nc2ccccc2s1`, the midpoint of the response in test [1], the EC50, lay at 9.5 µM. That is a single-digit micromolar value.

For the molecule `O=C(CCCCCCS)Nc1ccc(Oc2ccccc2)cc1`, the IC50 in test [2] (read-out: IC50) turned out to be 0.62 µM.

`CC(C)C(=O)SCCCCCCC(=O)Nc1nc(-c2ccccc2)cs1` gave an EC50 in test [4] of 2.4 µM.

`CC(C)C(=O)SCCCCCCC(=O)Nc1cnc2ccccc2c1` showed an EC50 in test [1] of 8 µM. That is a single-digit micromolar value.

Turning to `O=C(CCCCCCS)Nc1nc(-c2ccccc2)cs1`, the IC50 in test [2] (read-out: IC50) is 0.17 µM.

In the case of `CN(C)c1ccc(C(=O)NCCCCCCS)cc1`, in test [2] (read-out: IC50), the IC50 turned out to be 0.61 µM.

`O=CN(O)CCCCCCCC(=O)Nc1ccccc1`: the IC50 in test [2] was 2.8 µM.

`CC(C)C(=O)SCCCCCCNC(=O)c1cc2ccccc2o1` registered an EC50 in test [1] of 4.1 µM.

A word on the EC50: it is the midpoint of the concentration-response curve. Read a high EC50 as a less potent agent. The term IC50 denotes the midpoint of a concentration-inhibition curve. Broadly, the inhibition is the percentage by which the read-out fell short of the control.
